Test system: SF-295
Assay: Cytotoxicity against human SF295 cells
Type: functional
Conditions: read-out: GI50
Procedure, shortened: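 Tested in a 60-cell-line human tumor panel screen; the read-out is growth inhibition, reported as GI50 for each cell line.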

Compound	GI50 [nM]
COc1cc(/C=C/c2cc(O)c(CC=C(C)C)c(O)c2)cc2c1O[C@]1(C)CC[C@@H](O)C(C)(C)[C@H]1C2 [SCHWEINFURTHIN F]	< 36
CC(C)=CCc1c(O)cc(/C=C/c2cc(O)c3c(c2)C[C@@H]2C(C)(C)[C@H](O)CC[C@@]2(C)O3)cc1O [SCHWEINFURTHIN G]	10
